Test results taken from ChEMBL document CHEMBL1212735, “Metronidazole resistance in Prevotella spp. and description of a new nim gene in Prevotella baroniae” (2010).
Values after ≈ are worked out from the molar mass of the structure shown.

What was measured:
Type in all cases: functional
Prevotella bivia [1] = assay: Antimicrobial activity against Prevotella bivia LBN 343 deficient in nim gene assessed as inhibition of growth at 48 hrs by agar dilution method; conditions: LBN 343, 48 h
In short: (§1)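 Agar dilution MIC on brucella agar with 5% sheep blood, hemin and vitamin K1, following CLSI M11-A7. Plates read after 48 h at 35°C under anaerobic conditions, with B. fragilis ATCC 25285T and B. thetaiotaomicron ATCC 29741 as controls. Assays in duplicate. Isolates kept at −80°C in brucella broth with 15% glycerol. Interpretation used EUCAST breakpoints (S ≤4, R ≥8 μg/ml).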

Prevotella bivia [2] = assay: Antimicrobial activity against Prevotella bivia LBN 445 deficient in nim gene assessed as inhibition of growth at 48 hrs by agar dilution method; conditions: LBN 445, 48 h; in short: as §1
Prevotella bivia [3] = assay: Antimicrobial activity against slow growing colonies of Prevotella bivia LBP 78 deficient in nim gene assessed as inhibition of growth at 48 hrs by agar dilution method; conditions: LBP 78, 48 h
In short: (§2)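 Metronidazole MIC by agar dilution per CLSI M11-A7 on brucella agar with 5% sheep blood, hemin and vitamin K1. Plates incubated anaerobically at 35°C and read at 48 h, with a second reading after a further 72 h. B. fragilis ATCC 25285T and B. thetaiotaomicron ATCC 29741 served as controls. Done in duplicate; EUCAST breakpoints applied (S ≤4, R ≥8 μg/ml).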

Prevotella baroniae [4] = assay: Antimicrobial activity against Prevotella baroniae LBN 432 expressing nimI gene assessed as inhibition of growth after three consecutive subcultures on compound free medium by agar dilution method; conditions: Segatella baroniae
In short: (§3)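 Stability of induced resistance: metronidazole-selected isolates were subcultured three consecutive times on drug-free brucella blood agar (5% sheep blood, hemin, vitamin K1) under anaerobic conditions, then MIC was redetermined by CLSI agar dilution. Resistance was called stable if the MIC held within ±1 dilution. Duplicate experiments.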

Prevotella bivia [5] = assay: Antimicrobial activity against slow growing colonies of Prevotella bivia LBP 52 deficient in nim gene assessed as inhibition of growth at 48 hrs by agar dilution method; conditions: LBP 52, 48 h; in short: as §2
Prevotella bivia [6] = assay: Antimicrobial activity against slow growing colonies of Prevotella bivia LBN 371 deficient in nim gene assessed as inhibition of growth at 48 hrs by agar dilution method; conditions: LBN 371, 48 h; in short: as §2
Prevotella bivia [7] = assay: Antimicrobial activity against slow growing colonies of Prevotella bivia LBN 343 deficient in nim gene assessed as inhibition of growth at 48 hrs by agar dilution method; conditions: LBN 343, 48 h
In short: (§4)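 Slowly growing colonies inside the Etest inhibition zone, seen after prolonged incubation (an additional 72 h after the 48 h reading), were subcultured without antibiotic. They were then retested for metronidazole MIC by agar dilution on supplemented brucella blood agar under anaerobic conditions.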

Prevotella baroniae [8] = assay: Antimicrobial activity against Prevotella baroniae LBN 432 expressing nimI gene assessed as inhibition of growth after several passages on plates containing increasing concentration of compound by agar dilution method; conditions: Segatella baroniae
In short: (§5)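 Induction of metronidazole resistance: bacterial suspensions inoculated onto brucella blood agar (5% sheep blood, hemin, vitamin K1) containing metronidazole at increasing concentrations, grown anaerobically at 37°C. Colonies growing at the highest concentration were retested for MIC by CLSI agar dilution on the same agar. Duplicate experiments.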

Prevotella bivia [9] = assay: Antimicrobial activity against Prevotella bivia LBN 361 deficient in nim gene assessed as inhibition of growth at 48 hrs by agar dilution method; conditions: LBN 361, 48 h
In short: (§6)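 Metronidazole MIC by agar dilution (CLSI M11-A7) on brucella agar with 5% sheep blood, hemin and vitamin K1. Plates were read after 48 h at 35°C under anaerobic conditions. Susceptible was MIC ≤ 4 μg/ml and resistant MIC ≥ 8 μg/ml (EUCAST). B. fragilis ATCC 25285T and B. thetaiotaomicron ATCC 29741 were run as controls. Duplicate assays.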

Prevotella baroniae [10] = assay: Antimicrobial activity against Prevotella baroniae LBN 475 expressing nim gene assessed as inhibition of growth at 48 hrs by agar dilution method; conditions: Segatella baroniae, LBN 475, 48 h; in short: as §6
Prevotella bivia [11] = assay: Antimicrobial activity against Prevotella bivia LBN 365 deficient in nim gene assessed as inhibition of growth at 48 hrs by agar dilution method; conditions: LBN 365, 48 h; in short: as §6
Prevotella bivia [12] = assay: Antimicrobial activity against Prevotella bivia LBN 467 deficient in nim gene assessed as inhibition of growth at 48 hrs by agar dilution method; conditions: LBN 467, 48 h; in short: as §6
Prevotella nanceiensis [13] = assay: Antimicrobial activity against Prevotella nanceiensis LBN 293b deficient in nim gene assessed as inhibition of growth at 48 hrs by agar dilution method; conditions: Hoylesella nanceiensis; in short: as §6
Prevotella bivia [14] = assay: Antimicrobial activity against Prevotella bivia LBP 52 deficient in nim gene assessed as inhibition of growth at 48 hrs by agar dilution method; conditions: LBP 52, 48 h; in short: as §6
Prevotella baroniae [15] = assay: Antimicrobial activity against Prevotella baroniae LBN 475 expressing nimI gene assessed as inhibition of growth after three consecutive subcultures on compound free medium by agar dilution method; conditions: Segatella baroniae; in short: as §3
Prevotella baroniae [16] = assay: Antimicrobial activity against Prevotella baroniae LBN 466 expressing nim gene assessed as inhibition of growth at 48 hrs by agar dilution method; conditions: Segatella baroniae, LBN 466, 48 h; in short: as §6
Prevotella bivia [17] = assay: Antimicrobial activity against slow growing colonies of Prevotella bivia LBN 445 deficient in nim gene assessed as inhibition of growth at 48 hrs by agar dilution method; conditions: LBN 445, 48 h; in short: as §2
Prevotella bivia [18] = assay: Antimicrobial activity against slow growing colonies of Prevotella bivia LBP 51 deficient in nim gene assessed as inhibition of growth at 48 hrs by agar dilution method; conditions: LBP 51, 48 h; in short: as §2
Prevotella bivia [19] = assay: Antimicrobial activity against slow growing colonies of Prevotella bivia LBP 38 deficient in nim gene assessed as inhibition of growth at 48 hrs by agar dilution method; conditions: LBP 38, 48 h; in short: as §2
Prevotella bivia [20] = assay: Antimicrobial activity against slow growing colonies of Prevotella bivia LBN 346 deficient in nim gene assessed as inhibition of growth at 48 hrs by agar dilution method; conditions: LBN 346, 48 h; in short: as §4
Prevotella bivia [21] = assay: Antimicrobial activity against slow growing colonies of Prevotella bivia LBN 365 deficient in nim gene assessed as inhibition of growth at 48 hrs by agar dilution method; conditions: LBN 365, 48 h; in short: as §2
Prevotella bivia [22] = assay: Antimicrobial activity against Prevotella bivia LBN 374 deficient in nim gene assessed as inhibition of growth at 48 hrs by agar dilution method; conditions: LBN 374, 48 h; in short: as §6
Prevotella bivia [23] = assay: Antimicrobial activity against slow growing colonies of Prevotella bivia LBP 65 deficient in nim gene assessed as inhibition of growth at 48 hrs by agar dilution method; conditions: LBP 65, 48 h; in short: as §2
Prevotella nanceiensis [24] = assay: Antimicrobial activity against Prevotella nanceiensis LBP 66 deficient in nim gene assessed as inhibition of growth at 48 hrs by agar dilution method; conditions: Hoylesella nanceiensis, LBP 66, 48 h; in short: as §6
Prevotella baroniae [25] = assay: Antimicrobial activity against Prevotella baroniae LBP19 expressing nimI gene assessed as inhibition of growth after three consecutive subcultures on compound free medium by agar dilution method; conditions: Segatella baroniae; in short: as §3
Prevotella bivia [26] = assay: Antimicrobial activity against slow growing colonies of Prevotella bivia LBN 464 deficient in nim gene assessed as inhibition of growth at 48 hrs by agar dilution method; conditions: LBN 464, 48 h; in short: as §2
Prevotella baroniae [27] = assay: Antimicrobial activity against Prevotella baroniae LBP19 expressing nimI gene assessed as inhibition of growth after several passages on plates containing increasing concentration of compound by agar dilution method; conditions: Segatella baroniae; in short: as §5

**Q.** For Cc1ncc([N+](=O)[O-])n1CCO [METRONIDAZOLE], which MIC (Prevotella bivia [1]) is on record?
**A.** 1 µg/mL (≈ 5.84 µM)

**Q.** And the MIC (Prevotella bivia [2])?
**A.** 0.5 µg/mL (≈ 2.92 µM)

**Q.** And the MIC (Prevotella bivia [3])?
**A.** 8 µg/mL (≈ 46.7 µM)

**Q.** What about the MIC (Prevotella baroniae [4]) of the same compound?
**A.** 64 µg/mL (≈ 374 µM)

**Q.** And the MIC (Prevotella bivia [5])?
**A.** 16 µg/mL (≈ 93.5 µM)

**Q.** What about the MIC (Prevotella bivia [6]) of the same compound?
**A.** 32 µg/mL (≈ 187 µM)

**Q.** And the MIC (Prevotella bivia [7])?
**A.** 16 µg/mL (≈ 93.5 µM)

**Q.** What about the MIC (Prevotella baroniae [8]) of the same compound?
**A.** 64 µg/mL (≈ 374 µM)

**Q.** What about the MIC (Prevotella bivia [9]) of the same compound?
**A.** 2 µg/mL (≈ 11.7 µM)

**Q.** And the MIC (Prevotella baroniae [10])?
**A.** 4 µg/mL (≈ 23.4 µM)

**Q.** What about the MIC (Prevotella bivia [11]) of the same compound?
**A.** 4 µg/mL (≈ 23.4 µM)

**Q.** And the MIC (Prevotella bivia [12])?
**A.** 16 µg/mL (≈ 93.5 µM)

**Q.** What about the MIC (Prevotella nanceiensis [13]) of the same compound?
**A.** 2 µg/mL (≈ 11.7 µM)

**Q.** And the MIC (Prevotella bivia [14])?
**A.** 4 µg/mL (≈ 23.4 µM)

**Q.** And the MIC (Prevotella baroniae [15])?
**A.** 256 µg/mL (≈ 1500 µM)

**Q.** What about the MIC (Prevotella baroniae [16]) of the same compound?
**A.** 2 µg/mL (≈ 11.7 µM)

**Q.** What about the MIC (Prevotella bivia [17]) of the same compound?
**A.** 16 µg/mL (≈ 93.5 µM)

**Q.** What about the MIC (Prevotella bivia [18]) of the same compound?
**A.** 32 µg/mL (≈ 187 µM)

**Q.** What about the MIC (Prevotella bivia [19]) of the same compound?
**A.** 8 µg/mL (≈ 46.7 µM)

**Q.** And the MIC (Prevotella bivia [20])?
**A.** 16 µg/mL (≈ 93.5 µM)

**Q.** And the MIC (Prevotella bivia [21])?
**A.** 8 µg/mL (≈ 46.7 µM)

**Q.** And the MIC (Prevotella bivia [22])?
**A.** 2 µg/mL (≈ 11.7 µM)

**Q.** What about the MIC (Prevotella bivia [23]) of the same compound?
**A.** 32 µg/mL (≈ 187 µM)

**Q.** What about the MIC (Prevotella nanceiensis [24]) of the same compound?
**A.** 2 µg/mL (≈ 11.7 µM)

**Q.** And the MIC (Prevotella baroniae [25])?
**A.** 128 µg/mL (≈ 748 µM)

**Q.** And the MIC (Prevotella bivia [26])?
**A.** 16 µg/mL (≈ 93.5 µM)

**Q.** And the MIC (Prevotella baroniae [27])?
**A.** 128 µg/mL (≈ 748 µM)
